Holding throughout (details): Bos taurus
Compound in data set [1]: O=C(NC(=S)Nc1ccc(S(=O)(=O)Nc2ncccn2)cc1)c1ccc(Cl)cc1
The data set is described as follows: Mixed-type inhibition of calf intestinal alkaline phosphatase assessed as substrate Km at 0.3 uM using varying levels of p-NPP as substrate by Lineweaver-Burk plot analysis (reference value: 0.833 mM). The method, boiled down: (§1)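 Same CIALP buffer and enzyme system with inhibitor at 0.0, 0.015 and 0.3 µM and p-NPP at 10, 5, 2.5, 1.25 and 0.625 mM. Initial velocities were read every minute over the first 10 min after enzyme addition. Inhibition type came from Lineweaver-Burk plots of 1/V vs 1/[S]. Ki came from secondary plots of slope vs inhibitor concentration, Ki′ from intercept vs concentration.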

Compound in data set [2]: O=C(NC(=S)Nc1ccc(S(=O)(=O)Nc2ncccn2)cc1)c1ccc(Cl)cc1
Put plainly: Mixed-type inhibition of calf intestinal alkaline phosphatase assessed as substrate Km at 0.015 uM using varying levels of p-NPP as substrate by Lineweaver-Burk plot analysis (reference value: 0.833 mM). The method in brief:
as §1

Compound in data set [3]: O=C(NC(=S)Nc1ccc(S(=O)(=O)Nc2ncccn2)cc1)c1ccc(Cl)cc1
The data set is described as follows: Mixed-type inhibition of calf intestinal alkaline phosphatase assessed as substrate Vmax at 0.3 uM using varying levels of p-NPP as substrate measured every minute for 10 mins by Lineweaver-Burk plot analysis (reference value: 1.2 10^-5deltaA/s). The method in brief:
as §1

Compound in data set [4]: O=C(NC(=S)Nc1ccc(S(=O)(=O)Nc2ncccn2)cc1)c1ccc(Cl)cc1
Put plainly: Mixed-type inhibition of calf intestinal alkaline phosphatase assessed as substrate Vmax at 0.015 uM using varying levels of p-NPP as substrate measured every minute for 10 mins by Lineweaver-Burk plot analysis (reference value: 1.2 10^-5deltaA/s). The method in brief: as §1

B1: Intestinal-type alkaline phosphatase (Bos taurus), P19111 (protein)
chain: MQGACVLLLLGLHLQLSLGLVPVEEEDPAFWNRQAAQALDVAKKLQPIQTAAKNVILFLGDGMGVPTVTATRILKGQMNGKLGPETPLAMDQFPYVALSKTYNVDRQVPDSAGTATAYLCGVKGNYRTIGVSAAARYNQCKTTRGNEVTSVMNRAKKAGKSVGVVTTTRVQHASPAGAYAHTVNRNWYSDADLPADAQMNGCQDIAAQLVNNMDIDVILGGGRKYMFPVGTPDPEYPDDASVNGVRKRKQNLVQAWQAKHQGAQYVWNRTALLQAADDSSVTHLMGLFEPADMKYNVQQDHTKDPTLQEMTEVALRVVSRNPRGFYLFVEGGRIDHGHHDDKAYMALTEAGMFDNAIAKANELTSELDTLILVTADHSHVFSFGGYTLRGTSIFGLAPSKALDSKSYTSILYGNGPGYALGGGSRPDVNDSTSEDPSYQQQAAVPQASETHGGEDVAVFARGPQAHLVHGVEEETFVAHIMAFAGCVEPYTDCNLPAPTTATSIPDAAHLAASPPPLALLAGAMLLLLAPTLY
The term Km denotes the concentration of substrate that gives half-maximal velocity. Consider B1, for which the Michaelis-Menten constant (Km) was determined as 2000 µM in data set [1] and 1330 µM in data set [2]. Also, the Vmax (10'-5deltaA/s) in data set [3] worked out at 4.9. The Vmax (10'-6deltaA/s) in data set [4] worked out at 8.

These data come from ChEMBL document CHEMBL4118259, “Synthesis of sulfadiazinyl acyl/aryl thiourea derivatives as calf intestinal alkaline phosphatase inhibitors, pharmacokinetic properties, lead optimization, Lineweaver-Burk plot evaluation and binding analysis” (Bioorg Med Chem, 2018).
